Experiments:
Type in all cases: toxicity, cell-based
[1] = tested on: Fibroblast; assay: Multiplex assay against human fibroblast
How it was run: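 Compound was added to live cells that had been stained at seeding with Hoechst33342, BioTracker Green Microtubule Cytoskeleton Dye, MitoTracker Red and Annexin V Alexa Fluor 680, and imaging followed on a CQ1 microscope at 37°C and 5% CO2. CellPathfinder machine-learning gating divided cells into Hoechst high-intensity objects or normal cells, normal cells into healthy, pyknosed or fragmented nuclei, and pyknosed cells into mitotic or apoptotic. Tubulin, mitochondrial-mass and membrane-permeability phenotypes are per cents of healthy-nucleus cells.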

[2] = tested on: HEK-293T; assay: Incucyte cell viability with HEK293T; settings: human, 10 µM, compound concentration 10 uM; further: filed as whole numbers so only -1 and 0 and 1 occur
[3] = tested on: Fibroblast; assay: Incucyte cell viability with human fibroblast; settings: 10 µM, compound concentration 10 uM; further: filed as whole numbers so only -1 and 0 and 1 occur
[4] = tested on: U2OS; assay: Incucyte cell viability with U2OS; settings: human, 10 µM, compound concentration 10 uM; further: filed as whole numbers so only -1 and 0 and 1 occur
[5] = 12 h, 1 µM, compound concentration 1 uM, replicate 1
[6] = 12 h, 1 µM, compound concentration 1 uM, replicate 2
[7] = 12 h, 10 µM, compound concentration 10 uM, replicate 1
[8] = 12 h, 10 µM, compound concentration 10 uM, replicate 2
[9] = 24 h, 1 µM, compound concentration 1 uM, replicate 1
[10] = 24 h, 1 µM, compound concentration 1 uM, replicate 2
[11] = 24 h, 10 µM, compound concentration 10 uM, replicate 1
[12] = 24 h, 10 µM, compound concentration 10 uM, replicate 2
[13] = 48 h, 1 µM, compound concentration 1 uM, replicate 1
[14] = 48 h, 1 µM, compound concentration 1 uM, replicate 2
[15] = 48 h, 10 µM, compound concentration 10 uM, replicate 1
[16] = 48 h, 10 µM, compound concentration 10 uM, replicate 2
[17] = 0 h, replicate number 1, timepoint 0 hours
[18] = 12 h, replicate number 1, timepoint 12 hours
[19] = 18 h, replicate number 1, timepoint 18 hours
[20] = 24 h, replicate number 1, timepoint 24 hours
[21] = 6 h, replicate number 2, timepoint 6 hours

Q: Which results are given for `CC(C)N1CCC(C)(C)c2cc(C#Cc3ccc(C(=O)O)cc3)ccc21`?
A: Population Apoptotic (%) [1, 5]: 89%; Population Fragmented Nuclei (%) [1, 5]: 42%; Population Healthy Nuclei (%) [1, 5]: 41%; Population Hoechst High Intensity Objects (%) [1, 5]: 41%; Population Membrane Permeable-Phenotype (%) [1, 5]: 30%; Population Mitochondria Different-Phenotype (%) [1, 5]: 6%; Population Mitotic Cells (%) [1, 5]: 10%; Population Normal (%) [1, 5]: 58%; Population Pyknosed Nuclei (%) [1, 5]: 15%; Population Tubulin-Different-Phenotype (%) [1, 5]: 46%; Total Cell Count [1, 5]: 207; Population Apoptotic (%) [1, 6]: 20%; Population Fragmented Nuclei (%) [1, 6]: 16%; Population Healthy Nuclei (%) [1, 6]: 75%; Population Hoechst High Intensity Objects (%) [1, 6]: 13%; Population Membrane Permeable-Phenotype (%) [1, 6]: 6%; Population Mitochondria Different-Phenotype (%) [1, 6]: 15%; Population Mitotic Cells (%) [1, 6]: 80%; Population Normal (%) [1, 6]: 86%; Population Pyknosed Nuclei (%) [1, 6]: 8%; Population Tubulin-Different-Phenotype (%) [1, 6]: 20%; Total Cell Count [1, 6]: 69; Population Apoptotic (%) [1, 7]: 75%; Population Fragmented Nuclei (%) [1, 7]: 89%; Population Healthy Nuclei (%) [1, 7]: 6%; Population Hoechst High Intensity Objects (%) [1, 7]: 76%; Population Membrane Permeable-Phenotype (%) [1, 7]: 14%; Population Mitochondria Different-Phenotype (%) [1, 7]: 0%; Population Mitotic Cells (%) [1, 7]: 25%; Population Normal (%) [1, 7]: 23%; Population Pyknosed Nuclei (%) [1, 7]: 3%; Population Tubulin-Different-Phenotype (%) [1, 7]: 7%; Total Cell Count [1, 7]: 898; Population Apoptotic (%) [1, 8]: 0%; Population Fragmented Nuclei (%) [1, 8]: 55%; Population Healthy Nuclei (%) [1, 8]: 44%; Population Hoechst High Intensity Objects (%) [1, 8]: 71%; Population Membrane Permeable-Phenotype (%) [1, 8]: 4%; Population Mitochondria Different-Phenotype (%) [1, 8]: 14%; Population Mitotic Cells (%) [1, 8]: 0%; Population Normal (%) [1, 8]: 28%; Population Pyknosed Nuclei (%) [1, 8]: 0%; Population Tubulin-Different-Phenotype (%) [1, 8]: 28%; Total Cell Count [1, 8]: 327; Population Apoptotic (%) [1, 9]: 85%; Population Fragmented Nuclei (%) [1, 9]: 39%; Population Healthy Nuclei (%) [1, 9]: 48%; Population Hoechst High Intensity Objects (%) [1, 9]: 41%; Population Membrane Permeable-Phenotype (%) [1, 9]: 29%; Population Mitochondria Different-Phenotype (%) [1, 9]: 1%; Population Mitotic Cells (%) [1, 9]: 14%; Population Normal (%) [1, 9]: 58%; Population Pyknosed Nuclei (%) [1, 9]: 11%; Population Tubulin-Different-Phenotype (%) [1, 9]: 38%; Total Cell Count [1, 9]: 202; Population Apoptotic (%) [1, 10]: 50%; Population Fragmented Nuclei (%) [1, 10]: 18%; Population Healthy Nuclei (%) [1, 10]: 76%; Population Hoechst High Intensity Objects (%) [1, 10]: 4%; Population Membrane Permeable-Phenotype (%) [1, 10]: 3%; Population Mitochondria Different-Phenotype (%) [1, 10]: 10%; Population Mitotic Cells (%) [1, 10]: 50%; Population Normal (%) [1, 10]: 95%; Population Pyknosed Nuclei (%) [1, 10]: 5%; Population Tubulin-Different-Phenotype (%) [1, 10]: 18%; Total Cell Count [1, 10]: 81; Population Apoptotic (%) [1, 11]: 72%; Population Fragmented Nuclei (%) [1, 11]: 86%; Population Healthy Nuclei (%) [1, 11]: 7%; Population Hoechst High Intensity Objects (%) [1, 11]: 78%; Population Membrane Permeable-Phenotype (%) [1, 11]: 33%; Population Mitochondria Different-Phenotype (%) [1, 11]: 0%; Population Mitotic Cells (%) [1, 11]: 27%; Population Normal (%) [1, 11]: 21%; Population Pyknosed Nuclei (%) [1, 11]: 5%; Population Tubulin-Different-Phenotype (%) [1, 11]: 20%; Total Cell Count [1, 11]: 921; Population Apoptotic (%) [1, 12]: 100%; Population Fragmented Nuclei (%) [1, 12]: 49%; Population Healthy Nuclei (%) [1, 12]: 47%; Population Hoechst High Intensity Objects (%) [1, 12]: 66%; Population Membrane Permeable-Phenotype (%) [1, 12]: 3%; Population Mitochondria Different-Phenotype (%) [1, 12]: 3%; Population Mitotic Cells (%) [1, 12]: 0%; Population Normal (%) [1, 12]: 33%; Population Pyknosed Nuclei (%) [1, 12]: 2%; Population Tubulin-Different-Phenotype (%) [1, 12]: 26%; Total Cell Count [1, 12]: 352; Population Apoptotic (%) [1, 13]: 57%; Population Fragmented Nuclei (%) [1, 13]: 47%; Population Healthy Nuclei (%) [1, 13]: 45%; Population Hoechst High Intensity Objects (%) [1, 13]: 45%; Population Membrane Permeable-Phenotype (%) [1, 13]: 29%; Population Mitochondria Different-Phenotype (%) [1, 13]: 0%; Population Mitotic Cells (%) [1, 13]: 42%; Population Normal (%) [1, 13]: 54%; Population Pyknosed Nuclei (%) [1, 13]: 6%; Population Tubulin-Different-Phenotype (%) [1, 13]: 29%; Total Cell Count [1, 13]: 202; Population Apoptotic (%) [1, 14]: 0%; Population Fragmented Nuclei (%) [1, 14]: 57%; Population Healthy Nuclei (%) [1, 14]: 42%; Population Hoechst High Intensity Objects (%) [1, 14]: 35%; Population Membrane Permeable-Phenotype (%) [1, 14]: 14%; Population Mitochondria Different-Phenotype (%) [1, 14]: 5%; Population Mitotic Cells (%) [1, 14]: 100%; Population Normal (%) [1, 14]: 64%; Population Pyknosed Nuclei (%) [1, 14]: 0%; Population Tubulin-Different-Phenotype (%) [1, 14]: 25%; Total Cell Count [1, 14]: 198; Population Apoptotic (%) [1, 15]: 60%; Population Fragmented Nuclei (%) [1, 15]: 90%; Population Healthy Nuclei (%) [1, 15]: 6%; Population Hoechst High Intensity Objects (%) [1, 15]: 77%; Population Membrane Permeable-Phenotype (%) [1, 15]: 25%; Population Mitochondria Different-Phenotype (%) [1, 15]: 0%; Population Mitotic Cells (%) [1, 15]: 40%; Population Normal (%) [1, 15]: 22%; Population Pyknosed Nuclei (%) [1, 15]: 2%; Population Tubulin-Different-Phenotype (%) [1, 15]: 18%; Total Cell Count [1, 15]: 1050; Population Apoptotic (%) [1, 16]: 0%; Population Fragmented Nuclei (%) [1, 16]: 93%; Population Hoechst High Intensity Objects (%) [1, 16]: 84%; Population Membrane Permeable-Phenotype (%) [1, 16]: 20%; Population Mitochondria Different-Phenotype (%) [1, 16]: 10%; Population Mitotic Cells (%) [1, 16]: 0%; Population Normal (%) [1, 16]: 15%; Population Pyknosed Nuclei (%) [1, 16]: 0%; Population Tubulin-Different-Phenotype (%) [1, 16]: 10%; Total Cell Count [1, 16]: 961; Growth Rate [2, 17]: 1; Growth Rate ([2]; 0 h, replicate number 2, timepoint 0 hours): 0; Growth Rate ([2]; 6 h, replicate number 1, timepoint 6 hours): 1; Growth Rate [2, 18]: 0; Growth Rate [2, 19]: 0; Growth Rate [2, 20]: 0; Growth Rate [3, 17]: 0; Growth Rate [3, 21]: 0; Growth Rate [3, 18]: 0; Growth Rate ([3]; 12 h, replicate number 2, timepoint 12 hours): 1; Growth Rate [3, 19]: 0; Growth Rate [3, 20]: 0; Growth Rate [4, 17]: 0; Growth Rate [4, 21]: 0; Growth Rate [4, 18]: 1; Growth Rate [4, 19]: 1; Growth Rate [4, 20]: 1
